Tests used:
Rattus norvegicus = test: Inhibition of rat popliteal lymph node (PLN) hyperplasia when given ip; format: functional
Summary of the method: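 Popliteal lymph node hyperplasia is induced in Lewis rats by Brown Norway rat cells, and its inhibition is measured.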

[1] = target: Peptidyl-prolyl cis-trans isomerase FKBP1A (Homo sapiens, UniProt P62942); test: Inhibitory binding activity against human Immunophilin-FK-506 binding protein 12
Summary of the method: (§1)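 IC50 values are reported as mean ± SD for the stated number of determinations, using human cells or protein.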

Homo sapiens = organism: Homo sapiens; test: Inhibition of human mixed lymphocyte response (MLR); format: functional; summary of the method: as §1

Chain of Peptidyl-prolyl cis-trans isomerase FKBP1A (P62942 whole entry): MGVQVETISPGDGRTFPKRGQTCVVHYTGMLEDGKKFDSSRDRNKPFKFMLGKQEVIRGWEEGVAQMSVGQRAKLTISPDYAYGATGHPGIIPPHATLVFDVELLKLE

Compound	IC50 [1]	IC50 (Homo sapiens)	ED50 (Rattus norvegicus)
CC[C@@H]1/C=C(\C)C[C@H](C)C[C@H](OC)[C@H]2O[C@@](O)(C(=O)C(=O)N3CCCC[C@H]3C(=O)O[C@H](/C(C)=C/C3CC[C@@H](OCC(=O)N(C)CCc4ccccc4)[C@H](OC)C3)[C@H](C)[C@@H](O)CC1=O)[C@H](C)C[C@@H]2OC (some centres undefined)	0.4 nM	0.64 nM	> 3 mg/kg/day
C=CC[C@@H]1/C=C(\C)C[C@H](C)C[C@H](OC)[C@H]2O[C@@](O)(C(=O)C(=O)N3CCCC[C@H]3C(=O)O[C@H](/C(C)=C/[C@@H]3CC[C@@H](O)[C@H](OC)C3)[C@H](C)[C@@H](O)CC1=O)[C@H](C)C[C@@H]2OC [TACROLIMUS ANHYDROUS]	–	0.48 nM	0.1 mg/kg/day
CC[C@@H]1/C=C(\C)C[C@H](C)C[C@H](OC)[C@H]2O[C@@](O)(C(=O)C(=O)N3CCCC[C@H]3C(=O)O[C@H](/C(C)=C/C3CC[C@@H](OCC(=O)NCCc4ccccc4)[C@H](OC)C3)[C@H](C)[C@@H](O)CC1=O)[C@H](C)C[C@@H]2OC (some centres undefined)	13 nM	0.34 nM	> 3 mg/kg/day
CC[C@@H]1/C=C(\C)C[C@H](C)C[C@H](OC)[C@H]2O[C@@](O)(C(=O)C(=O)N3CCCC[C@H]3C(=O)O[C@H](/C(C)=C/[C@@H]3CC[C@@H](O)[C@H](OC)C3)[C@H](C)[C@@H](O)CC1=O)[C@H](C)C[C@@H]2OC [ASCOMYCIN]	2.1 nM	–	0.3 mg/kg/day
CC[C@@H]1/C=C(\C)C[C@H](C)C[C@H](OC)[C@H]2O[C@@](O)(C(=O)C(=O)N3CCCC[C@H]3C(=O)O[C@H](/C(C)=C/C3CC[C@@H](OCC(=O)Nc4ccc(N5CCOCC5)cc4)[C@H](OC)C3)[C@H](C)[C@@H](O)CC1=O)[C@H](C)C[C@@H]2OC (some centres undefined)	19 nM	0.58 nM	–
CC[C@@H]1/C=C(\C)C[C@H](C)C[C@H](OC)[C@H]2O[C@@](O)(C(=O)C(=O)N3CCCC[C@H]3C(=O)O[C@H](/C(C)=C/C3CC[C@@H](OCC(=O)O)[C@H](OC)C3)[C@H](C)[C@@H](O)CC1=O)[C@H](C)C[C@@H]2OC (some centres undefined)	4 nM	140 nM	> 3 mg/kg/day
CC[C@@H]1/C=C(\C)C[C@H](C)C[C@H](OC)[C@H]2O[C@@](O)(C(=O)C(=O)N3CCCC[C@H]3C(=O)O[C@H](/C(C)=C/C3CC[C@@H](OCC(=O)Nc4ccc(Cl)c(Cl)c4)[C@H](OC)C3)[C@H](C)[C@@H](O)CC1=O)[C@H](C)C[C@@H]2OC (some centres undefined)	500 nM	0.55 nM	–
CC[C@@H]1/C=C(\C)C[C@H](C)C[C@H](OC)[C@H]2O[C@@](O)(C(=O)C(=O)N3CCCC[C@H]3C(=O)O[C@H](/C(C)=C/C3CC[C@@H](OCC(=O)NCc4ccccc4)[C@H](OC)C3)[C@H](C)[C@@H](O)CC1=O)[C@H](C)C[C@@H]2OC (some centres undefined)	48 nM	0.79 nM	1.2 mg/kg/day
CC[C@@H]1/C=C(\C)C[C@H](C)C[C@H](OC)[C@H]2O[C@@](O)(C(=O)C(=O)N3CCCC[C@H]3C(=O)O[C@H](/C(C)=C/C3CC[C@@H](OCC(=O)Nc4ccccc4)[C@H](OC)C3)[C@H](C)[C@@H](O)CC1=O)[C@H](C)C[C@@H]2OC (some centres undefined)	170 nM	0.29 nM	1.4 mg/kg/day
CCOC(=O)CO[C@@H]1CCC(/C=C(\C)[C@H]2OC(=O)[C@@H]3CCCCN3C(=O)C(=O)[C@]3(O)O[C@H]([C@@H](OC)C[C@@H](C)C/C(C)=C/[C@@H](CC)C(=O)C[C@H](O)[C@H]2C)[C@@H](OC)C[C@H]3C)C[C@H]1OC (some centres undefined)	9.4 nM	0.91 nM	> 3 mg/kg/day
CO[C@H]1C[C@@H]2CC[C@@H](C)[C@@](O)(O2)C(=O)C(=O)N2CCCC[C@H]2C(=O)O[C@H]([C@H](C)C[C@@H]2CC[C@@H](O)[C@H](OC)C2)CC(=O)[C@H](C)/C=C(\C)[C@@H](O)[C@@H](OC)C(=O)[C@H](C)C[C@H](C)/C=C/C=C/C=C/1C [SIROLIMUS]	–	1.27 nM	2.1 mg/kg/day
CC[C@@H]1/C=C(\C)C[C@H](C)C[C@H](OC)[C@H]2O[C@@](O)(C(=O)C(=O)N3CCCC[C@H]3C(=O)O[C@H](/C(C)=C/C3CC[C@@H](OCC(=O)N(C)c4ccccc4)[C@H](OC)C3)[C@H](C)[C@@H](O)CC1=O)[C@H](C)C[C@@H]2OC (some centres undefined)	2.9 nM	0.26 nM	1.9 mg/kg/day
CC[C@@H]1/C=C(\C)C[C@H](C)C[C@H](OC)[C@H]2O[C@@](O)(C(=O)C(=O)N3CCCC[C@H]3C(=O)O[C@H](/C(C)=C/C3CC[C@@H](OCC(=O)NC4CCCCC4)[C@H](OC)C3)[C@H](C)[C@@H](O)CC1=O)[C@H](C)C[C@@H]2OC (some centres undefined)	2 nM	0.47 nM	–
CC[C@@H]1/C=C(\C)C[C@H](C)C[C@H](OC)[C@H]2O[C@@](O)(C(=O)C(=O)N3CCCCC3C(=O)O[C@H](/C(C)=C/C3CC[C@@H](OCC(=O)OCc4ccccc4)[C@H](OC)C3)[C@H](C)[C@@H](O)CC1=O)[C@H](C)C[C@@H]2OC (some centres undefined)	68 nM	7.62 nM	> 3 mg/kg/day

More lines, main results first:

IC50 [1]	IC50 (Homo sapiens)	Compound	ED50 (Rattus norvegicus)
71 nM	0.02 nM	CC[C@@H]1/C=C(\C)C[C@H](C)C[C@H](OC)[C@H]2O[C@@](O)(C(=O)C(=O)N3CCCC[C@H]3C(=O)O[C@H](/C(C)=C/C3CC[C@@H](OCC(=O)Nc4ccc(C)cc4)[C@H](OC)C3)[C@H](C)[C@@H](O)CC1=O)[C@H](C)C[C@@H]2OC (some centres undefined)	–
2.4 nM	0.05 nM	CC[C@@H]1/C=C(\C)C[C@H](C)C[C@H](OC)[C@H]2O[C@@](O)(C(=O)C(=O)N3CCCC[C@H]3C(=O)O[C@H](/C(C)=C/C3CC[C@@H](OCC(=O)Nc4ccccn4)[C@H](OC)C3)[C@H](C)[C@@H](O)CC1=O)[C@H](C)C[C@@H]2OC (some centres undefined)	–
3.2 nM	0.16 nM	CC[C@@H]1/C=C(\C)C[C@H](C)C[C@H](OC)[C@H]2O[C@@](O)(C(=O)C(=O)N3CCCC[C@H]3C(=O)O[C@H](/C(C)=C/C3CC[C@@H](OCC(=O)Nc4ccncc4)[C@H](OC)C3)[C@H](C)[C@@H](O)CC1=O)[C@H](C)C[C@@H]2OC (some centres undefined)	–
180 nM	0.16 nM	CC[C@@H]1/C=C(\C)C[C@H](C)C[C@H](OC)[C@H]2O[C@@](O)(C(=O)C(=O)N3CCCC[C@H]3C(=O)O[C@H](/C(C)=C/C3CC[C@@H](OCC(=O)Nc4cccc(F)c4)[C@H](OC)C3)[C@H](C)[C@@H](O)CC1=O)[C@H](C)C[C@@H]2OC (some centres undefined)	–
470 nM	0.14 nM	CC[C@@H]1/C=C(\C)C[C@H](C)C[C@H](OC)[C@H]2O[C@@](O)(C(=O)C(=O)N3CCCC[C@H]3C(=O)O[C@H](/C(C)=C/C3CC[C@@H](OCC(=O)Nc4cccc(C(F)(F)F)c4)[C@H](OC)C3)[C@H](C)[C@@H](O)CC1=O)[C@H](C)C[C@@H]2OC (some centres undefined)	–
46 nM	0.03 nM	CC[C@@H]1/C=C(\C)C[C@H](C)C[C@H](OC)[C@H]2O[C@@](O)(C(=O)C(=O)N3CCCC[C@H]3C(=O)O[C@H](/C(C)=C/C3CC[C@@H](OCC(=O)Nc4ccc(F)cc4)[C@H](OC)C3)[C@H](C)[C@@H](O)CC1=O)[C@H](C)C[C@@H]2OC (some centres undefined)	–
180 nM	0.07 nM	CC[C@@H]1/C=C(\C)C[C@H](C)C[C@H](OC)[C@H]2O[C@@](O)(C(=O)C(=O)N3CCCC[C@H]3C(=O)O[C@H](/C(C)=C/C3CC[C@@H](OCC(=O)Nc4ccc(Cl)cc4)[C@H](OC)C3)[C@H](C)[C@@H](O)CC1=O)[C@H](C)C[C@@H]2OC (some centres undefined)	–
16 nM	0.14 nM	CC[C@@H]1/C=C(\C)C[C@H](C)C[C@H](OC)[C@H]2O[C@@](O)(C(=O)C(=O)N3CCCC[C@H]3C(=O)O[C@H](/C(C)=C/C3CC[C@@H](OCC(=O)Nc4ccc(O)cc4)[C@H](OC)C3)[C@H](C)[C@@H](O)CC1=O)[C@H](C)C[C@@H]2OC (some centres undefined)	–
0.6 nM	0.13 nM	CC[C@@H]1/C=C(\C)C[C@H](C)C[C@H](OC)[C@H]2O[C@@](O)(C(=O)C(=O)N3CCCC[C@H]3C(=O)O[C@H](/C(C)=C/C3CC[C@@H](OCC(N)=O)[C@H](OC)C3)[C@H](C)[C@@H](O)CC1=O)[C@H](C)C[C@@H]2OC (some centres undefined)	0.3 mg/kg/day
50 nM	0.04 nM	CC[C@@H]1/C=C(\C)C[C@H](C)C[C@H](OC)[C@H]2O[C@@](O)(C(=O)C(=O)N3CCCC[C@H]3C(=O)O[C@H](/C(C)=C/C3CC[C@@H](OCC(=O)Nc4ccc(OC)cc4)[C@H](OC)C3)[C@H](C)[C@@H](O)CC1=O)[C@H](C)C[C@@H]2OC (some centres undefined)	–
3.3 nM	0.1 nM	CC[C@@H]1/C=C(\C)C[C@H](C)C[C@H](OC)[C@H]2O[C@@](O)(C(=O)C(=O)N3CCCC[C@H]3C(=O)O[C@H](/C(C)=C/C3CC[C@@H](OCC(=O)Nc4cccnc4)[C@H](OC)C3)[C@H](C)[C@@H](O)CC1=O)[C@H](C)C[C@@H]2OC (some centres undefined)	–
570 nM	0.23 nM	CC[C@@H]1/C=C(\C)C[C@H](C)C[C@H](OC)[C@H]2O[C@@](O)(C(=O)C(=O)N3CCCC[C@H]3C(=O)O[C@H](/C(C)=C/C3CC[C@@H](OCC(=O)Nc4ccc(C(F)(F)F)cc4)[C@H](OC)C3)[C@H](C)[C@@H](O)CC1=O)[C@H](C)C[C@@H]2OC (some centres undefined)	–
5.6 nM	0.09 nM	CC[C@@H]1/C=C(\C)C[C@H](C)C[C@H](OC)[C@H]2O[C@@](O)(C(=O)C(=O)N3CCCC[C@H]3C(=O)O[C@H](/C(C)=C/C3CC[C@@H](OCC(=O)N(C)Cc4ccccc4)[C@H](OC)C3)[C@H](C)[C@@H](O)CC1=O)[C@H](C)C[C@@H]2OC (some centres undefined)	> 3 mg/kg/day

— ChEMBL document CHEMBL1131619, “32-Ascomycinyloxyacetic acid derived immunosuppressants. Independence of immunophilin binding and immunosuppressive potency” (J Med Chem, 1998)
